Data as given in ChEMBL document CHEMBL1137054, “Synthesis of 5'-substituted fluoro-neplanocin A analogues: importance of a hydrogen bonding donor at 5'-position for the inhibitory activity of S-adenosylhomocysteine hydrolase” (Bioorg Med Chem Lett, 2004).

How the values were obtained:
A549 = experiment: Concentration required for 50% inhibition of A549 cell line (human lung carcinoma cells); assay type: functional, cell-based
Method in brief: (§1)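 Cytotoxicity in cultured human cancer cells (Col2 colon carcinoma; A549 lung carcinoma). Cells were exposed to serial dilutions of compound, and the value is the concentration giving 50% survival.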

Adenosylhomocysteinase = Adenosylhomocysteinase (Homo sapiens, UniProt P23526); experiment: Inhibitory activity against enzyme S-adenosyl-homocysteine hydrolase of human placenta
Col2 = experiment: Concentration required for 50% inhibition of Col2 cell line (human colon carcinoma cells); assay type: functional, cell-based; method in brief: as §1

Adenosylhomocysteinase, sequence (P23526 whole entry): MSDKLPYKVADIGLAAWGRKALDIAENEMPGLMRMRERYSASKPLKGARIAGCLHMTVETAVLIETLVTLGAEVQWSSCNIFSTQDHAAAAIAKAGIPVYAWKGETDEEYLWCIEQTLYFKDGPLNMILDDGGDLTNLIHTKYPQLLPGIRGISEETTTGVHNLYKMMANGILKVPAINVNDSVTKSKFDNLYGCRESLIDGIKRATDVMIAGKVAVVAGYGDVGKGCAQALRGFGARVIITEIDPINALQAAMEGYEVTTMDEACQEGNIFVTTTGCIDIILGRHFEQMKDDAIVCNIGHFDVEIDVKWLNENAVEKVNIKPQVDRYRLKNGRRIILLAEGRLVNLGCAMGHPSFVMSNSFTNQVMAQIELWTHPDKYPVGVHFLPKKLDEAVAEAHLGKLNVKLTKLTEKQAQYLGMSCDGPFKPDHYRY

| SMILES | IC50 (A549) | IC50 (Adenosylhomocysteinase) | IC50 (Col2) |
| --- | --- | --- | --- |
| [N-]=[N+]=NCC1=C(F)[C@@H](n2cnc3c(N)ncnc32)[C@H](O)[C@@H]1O | 53 µM | > 100 µM | 35.9 µM |
| NCC1=C(F)[C@@H](n2cnc3c(N)ncnc32)[C@H](O)[C@@H]1O | 42.8 µM | 12.7 µM | 39.2 µM |
| Nc1ncnc2c1ncn2[C@@H]1C(F)=C(CF)[C@@H](O)[C@H]1O | > 100 µM | > 100 µM | > 100 µM |
| Nc1ncnc2c1ncn2[C@@H]1C(F)=C(CS)[C@@H](O)[C@H]1O | > 100 µM | 97.3 µM | > 100 µM |
| Nc1ncnc2c1ncn2[C@@H]1C(F)=C(CO)[C@@H](O)[C@H]1O [FLUORO-NEPLANOCIN A] | 4.6 µM | 0.48 µM | 1.4 µM |
